In data set [1] the test system is PC-12. In words: Induction of antioxidant defense system in rat PC12 cells assessed as increase in TrxR activity level incubated for 24 hrs by Escherichia coli Trx based assay. It is filed as functional, cell-based. In a few lines: (§1)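 Cellular TrxR activity: extract with 20 μg protein incubated 30 min at 37 °C in 100 mM Tris-HCl pH 7.4 containing 0.3 mM insulin, 660 μM NADPH, 3 mM EDTA, 4 μM E. coli Trx; stopped with 1 mM DTNB in 6 M guanidine-HCl pH 8.0; A412 minus Trx-free blank; % of DMSO control.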

Data set [2] addresses T1, Nuclear factor erythroid 2-related factor 2 (Rattus norvegicus) (UniProt O54968).
T1 sequence (whole entry): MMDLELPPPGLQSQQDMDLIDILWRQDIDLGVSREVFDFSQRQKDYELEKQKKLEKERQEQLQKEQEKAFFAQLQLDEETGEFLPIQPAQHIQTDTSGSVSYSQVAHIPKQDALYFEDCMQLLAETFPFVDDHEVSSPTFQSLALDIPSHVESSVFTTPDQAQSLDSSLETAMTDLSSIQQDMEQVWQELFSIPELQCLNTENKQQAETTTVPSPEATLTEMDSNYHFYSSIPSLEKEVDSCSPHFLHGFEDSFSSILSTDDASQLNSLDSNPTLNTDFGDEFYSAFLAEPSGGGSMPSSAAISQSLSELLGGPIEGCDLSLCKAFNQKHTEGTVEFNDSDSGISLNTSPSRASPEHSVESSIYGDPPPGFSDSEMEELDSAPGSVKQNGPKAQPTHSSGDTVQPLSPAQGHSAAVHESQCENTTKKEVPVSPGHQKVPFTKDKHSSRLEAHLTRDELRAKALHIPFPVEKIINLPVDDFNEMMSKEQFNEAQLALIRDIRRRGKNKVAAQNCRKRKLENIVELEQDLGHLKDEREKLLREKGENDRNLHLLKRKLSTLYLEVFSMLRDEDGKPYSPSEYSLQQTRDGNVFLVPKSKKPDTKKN
In words: Induction of Nrf2-mediated antioxidant genes expression in rat PC12 cells assessed as increase in TrxR1 protein expression at 10 and 20 uM incubated for 20 hrs by Western blotting method. In kind it is cell-based. The note with it: PC-12.

The nature of data set [3]: Cytotoxicity against rat PC12 cells assessed as reduction in cell viability at 20 uM to 100 uM incubated for 24 hrs by MTT assay. In kind it is cell-based. The note with it: pc-12, 24 h.
A short description of data set [4]: Cytoprotection activity against H2O2-induced cytotoxicity in rat PC12 cells assessed as increase in cell viability at 20 uM pre-incubated for 24 hrs before H2O2 exposure for 12 hrs by MTT assay. In kind it is functional, PC-12. Background: Tetrazolium dyes change colour on reduction, which living cells bring about.
Data set [5] deals with PC-12. In words: Induction of antioxidant genes expression in rat PC12 cells assessed as increase in NQO1 mRNA level at 20 uM incubated for 6 hrs by qRT-PCR method. In kind it is functional, cell-based. The method in brief: (§2)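 PC12 cells, 1×10^6 per 60-mm dish, 1 day, then 20 μM compound for 0, 3, 6 and 12 h; total RNA isolated, quantified by 260/280 absorbance; mRNA by real-time RT-PCR normalized to GAPDH; mean ± SD of three independent experiments versus 0 h.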
Background: Quantitative PCR measures a nucleic acid by following its amplification.

Data set [6] relates to PC-12. The experiment in a line: Cytoprotection activity against H2O2-induced cytotoxicity in rat PC12 cells assessed as cell viability at 10 and 20 uM pre-incubated for 24 hrs before H2O2 exposure for 12 hrs in presence of shNrf2 by MTT assay. It is filed as functional, cell-based.
In data set [7] the test system is PC-12. The experiment in a line: Cytoprotection activity against H2O2-induced oxidative stress in rat PC12 cells assessed as GSH level at pre-incubated for 24 hrs before H2O2 exposure for 12 hrs. It is filed as functional, cell-based. The method in brief: (§3)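 Total glutathione: cells extracted in KPE buffer (0.1% Triton X-100, 0.6% sulfosalicylic acid, 5 mM EDTA, 0.1 M PBS pH 7.5), sonicated on ice, centrifuged 3000 g 4 min at 4 °C; supernatant assayed enzymatically. PC12 cells 1×10^6 in 60-mm dishes, compound 24 h; stress lines add 500 μM H2O2 or 200 μM 6-OHDA 12 h.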

Data set [8] has as its system PC-12. In words: Induction of antioxidant genes expression in rat PC12 cells assessed as increase in GCLC mRNA level at 20 uM incubated for 6 hrs by qRT-PCR method. In kind it is functional, cell-based. The method in brief: as §2
In data set [9] the test system is PC-12. The experiment in a line: Induction of antioxidant defense system in rat PC12 cells assessed as increase in GSH level incubated for 24 hrs. It is filed as functional, cell-based. The method in brief:
as §3

The target in data set [10] is T1, Nuclear factor erythroid 2-related factor 2 (Rattus norvegicus). The experiment in a line: Induction of Nrf2 nuclear translocation in rat PC12 cells at 20 uM incubated for 2 to 8 hrs by Western blotting method. It is filed as cell-based. The following applies: PC-12. In a few lines:
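PC12 cells (1×10^6) in 60-mm dishes, 24 h, then 20 μM compound for 0, 2, 4 and 8 h; nuclear, cytosolic and whole-cell extracts prepared; Nrf2 detected by Western blot.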
(Immunoblotting shows a protein as a band on a membrane.)

Data set [11] deals with PC-12. In words: Cytoprotection activity against H2O2-induced apoptosis in rat PC12 cells assessed as reduction in caspase-3 activation at 10 and 20 uM pre-incubated for 24 hrs before H2O2 exposure for 24 hrs by colorimetric assay. It is filed as functional, cell-based. The method in brief:
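Lysed in RIPA buffer (pH 7.5), protein by Bradford; caspase-3 measured colorimetrically with Ac-DEVD-pNA substrate, expressed as % of control; mean ± SD, three independent experiments.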

Data set [12] has as its system PC-12. The experiment in a line: Induction of antioxidant genes expression in rat PC12 cells assessed as increase in Trx1 mRNA level at 20 uM incubated for 12 hrs by qRT-PCR method. In kind it is functional, cell-based. The method in brief: as §2
The test system of data set [13] is PC-12. In words: Cytoprotection activity against H2O2-induced oxidative stress in rat PC12 cells assessed as reduction in ROS generation at 10 and 20 uM pre-incubated for 24 hrs before H2O2 exposure for 5 hrs by DCFH-DA dye based fluorescent microscopy. It is filed as functional, cell-based.
In data set [14] the test system is PC-12. The experiment in a line: Induction of antioxidant genes expression in rat PC12 cells assessed as increase in TrxR1 activity at 10 and 20 uM incubated for 20 hrs by TRFS-green dye based fluorescent microscopy. It is filed as functional, cell-based. The method in brief: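 PC12 cells 2×10^5/well, 24 h, then compound 20 h; TRFS-green added to 10 μM final and incubated 4 h at 37 °C in the dark; green fluorescence intensity imaged by fluorescence microscopy as relative cellular TrxR activity.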

Data set [15] deals with T1, Nuclear factor erythroid 2-related factor 2 (Rattus norvegicus). In words: Induction of Nrf2-mediated antioxidant genes expression in rat PC12 cells assessed as increase in Trx1 protein expression at 10 and 20 uM incubated for 20 hrs by Western blotting method. It is filed as cell-based. The following applies: PC-12.
The test system of data set [16] is PC-12. In words: Cytoprotection activity against H2O2-induced oxidative stress in rat PC12 cells assessed as NQO1 activity at pre-incubated for 24 hrs before H2O2 exposure for 12 hrs by DCPIP dye reduction based spectrophotometry. In kind it is functional, cell-based. In a few lines:
(§4)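 NQO1: PC12 lysate in RIPA buffer, 5 μg protein into 20 mM Tris-HCl pH 7.4, 200 μM NADH, 40 μM DCPIP; A600 decrease read every 8 s for 2 min at room temperature ± 20 μM dicoumarol; dicoumarol-inhibitable rate used, expressed as % of DMSO control. Cells pretreated 24 h; stress lines then 500 μM H2O2 or 200 μM 6-OHDA 12 h.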

For data set [17], the system named is PC-12. In words: Cytoprotection activity against 6-OHDA-induced oxidative stress in rat PC12 cells assessed as TrxR1 activity at pre-incubated for 24 hrs before 6-OHDA exposure for 12 hrs by Escherichia coli Trx based assay. In kind it is functional, cell-based. In a few lines:
as §1

For data set [18], the system named is PC-12. In words: Induction of antioxidant defense system in rat PC12 cells assessed as increase in NQO1 activity level incubated for 24 hrs by DCPIP dye reduction based spectrophotometry. In kind it is functional, cell-based. In a few lines:
as §4

Active and inactive are the calls of the source. No cut-off for these calls is given here.

`COc1ccc(/C=C/C(=O)N2CCCC2=O)cc1`: the outcome in [1], in [2], in [5], in [7], in [8] and in [9] was Active. For the same compound, the outcome in data set [10], in data set [12], in data set [14], in data set [15], in data set [16] and in data set [17] was Active. The outcome in [18] was Active. Moreover, the Activity entry in data set [3] is “Non-toxic”; in data set [4], 80%; in data set [11], “Dose-dependent effect”; in data set [13], “Dose-dependent effect”. Further, the result in [6] was inactive.
Turning to `COc1cc(/C=C/C(=O)N2CCCCC2=O)cc(OC)c1OC`, the result in data set [1], in [2], in data set [5], in [7], in [8] and in data set [9] was Active. The outcome in [10], in [12], in [14], in data set [15], in data set [16] and in data set [17] was Active. Further, the outcome in data set [18] was Active. Moreover, the Activity entry in [3] was “Non-toxic”; in data set [4], 75%; in data set [11], “Dose-dependent effect”; in data set [13], “Dose-dependent effect”. The result in [6] was inactive.

These data come from ChEMBL document CHEMBL3580644, “Synthesis of piperlongumine analogues and discovery of nuclear factor erythroid 2-related factor 2 (Nrf2) activators as potential neuroprotective agents” (J Med Chem, 2015).
